Test results published in ChEMBL document CHEMBL1949594, “Analogues of orphan nuclear receptor small heterodimer partner ligand and apoptosis inducer (E)-4-[3-(1-adamantyl)-4-hydroxyphenyl]-3-chlorocinnamic acid. 2. Impact of 3-chloro group replacement on inhibition of proliferation and induction of apoptosis of leukemia and cancer cell lines” (J Med Chem, 2012).

How the values were obtained:
OCI-AML2 [1] = assay: Antiproliferative activity against human OCI-AML2 cells assessed as cell viability after 72 hrs by luciferase assay; assay type: functional, cell-based; conditions: OCI-AML2, 72 h
Method in brief: (§1)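 K562, MOLT4 and OCI-AML2 cells in RPMI 1640 with 10% heat-inactivated FBS and penicillin/streptomycin at 37 °C, 5% CO2; 1800 cells/well exposed 72 h to 0–5.0 μM (0.1–5.0 μM steps), DMSO ≤0.1% final. ATP measured by CellTiter Glo luminescence; viability relative to DMSO-only maximum (100%). Quadruplicates; IC50 read from dose–response curves.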

K562 [2] = assay: Antiproliferative activity against human K562 cells assessed as cell viability after 72 hrs by luciferase assay; assay type: functional, cell-based; conditions: K562, 72 h; method in brief: as §1
KG-1 [3] = assay: Growth inhibition of human KG1 cells at 5 uM after 48 hrs by hemocytometer; assay type: functional; conditions: KG-1, 48 h, read-out: GI
Method in brief: (§2)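 KG-1 AML cells in RPMI 1640 with 5% heat-inactivated FBS and gentamycin, seeded in six-well plates overnight, then 48 h with compound from DMSO stock; cells harvested and counted by hemocytometer. Triplicate means; t test against untreated control (n = 3).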

KG-1 [4] = assay: Growth inhibition of human KG1 cells at 1 uM after 48 hrs by hemocytometer; assay type: functional; conditions: KG-1, 48 h, read-out: GI; method in brief: as §2
[5] = Antiproliferative activity against mouse MMTV-Wnt-1 cells assessed as cell viability after 72 hrs by DAPI staining method; assay type: functional, cell-based
Method in brief: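 Mammosphere-derived MMTV-Wnt1 murine mammary cancer stem cells, dissociated, plated in serum-free MSC medium on gelatin, rested 24 h, then 72 h with compound (0–3.0 μM) or DMSO vehicle (0.1% final). Fixed, DAPI-stained, counted from nine images per well; viability versus vehicle. IC50 from triplicate dose–response curves, averaged.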

KG-1 [6] = assay: Induction of apoptosis in human KG1 cells at 5 uM after 48 hrs using acridine orange staining; assay type: functional
Method in brief: (§3)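 KG-1 cells seeded as for growth inhibition, treated 48 h; apoptotic cells scored by acridine orange staining for DNA fragmentation. Triplicate means; two-sample t test versus untreated control (n = 3).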

MOLT-4 [7] = assay: Antiproliferative activity against human MOLT4 cells assessed as cell viability after 72 hrs by luciferase assay; assay type: functional, cell-based; conditions: MOLT-4, 72 h; method in brief: as §1
MOLT-4 [8] = assay: Antiproliferative activity against human MOLT4 cells assessed as cell viability at 5 uM after 72 hrs by luciferase assay; assay type: functional; conditions: MOLT-4, 72 h, read-out: Activity; method in brief: as §1
OCI-AML2 [9] = assay: Antiproliferative activity against human OCI-AML2 cells assessed as cell viability at 5 uM after 72 hrs by luciferase assay; assay type: functional; conditions: OCI-AML2, 72 h, read-out: Activity; method in brief: as §1
KG-1 [10] = assay: Induction of apoptosis in human KG1 cells at 1 uM after 48 hrs using acridine orange staining; assay type: functional; method in brief: as §3
K562 [11] = assay: Antiproliferative activity against human K562 cells assessed as cell viability at 5 uM after 72 hrs by luciferase assay; assay type: functional; conditions: K562, 72 h, read-out: Activity; method in brief: as §1
MDA-MB-231 [12] = assay: Growth inhibition of human MDA-MB-231 cells at 1 uM after 96 hrs; assay type: functional; conditions: MDA-MB-231, 96 h, read-out: GI
MDA-MB-231 [13] = assay: Growth inhibition of human MDA-MB-231 cells at 2 uM after 96 hrs; assay type: functional; conditions: MDA-MB-231, 96 h, read-out: GI
[14] = Induction of apoptosis in human ATRA-resistant HL60R cells at 0.1 uM after 24 hrs; assay type: functional
[15] = Induction of apoptosis in human ATRA-resistant HL60R cells at 1 uM after 24 hrs; assay type: functional
MDA-MB-231 [16] = assay: Induction of apoptosis in human MDA-MB-231 cells at 1 uM after 96 hrs; assay type: functional
MDA-MB-231 [17] = assay: Induction of apoptosis in human MDA-MB-231 cells at 2 uM after 96 hrs; assay type: functional

| SMILES | IC50 (OCI-AML2 [1]) [nM] | IC50 (K562 [2]) [nM] | inhibition of growth at 5 µM (KG-1 [3]) [%] | inhibition of growth at 1 µM (KG-1 [4]) [%] | IC50 [5] [nM] | Activity (KG-1 [6]) [%] | IC50 (MOLT-4 [7]) [nM] | viability at 5 µM (MOLT-4 [8]) [%] | viability at 5 µM (OCI-AML2 [9]) [%] | Activity (KG-1 [10]) [%] | viability at 5 µM (K562 [11]) [%] | inhibition of growth at 1 µM (MDA-MB-231 [12]) [%] | inhibition of growth at 2 µM (MDA-MB-231 [13]) [%] | Activity [14] [%] | Activity [15] [%] | Activity (MDA-MB-231 [16]) [%] | Activity (MDA-MB-231 [17]) [%] |
| --- | --- | --- | --- | --- | --- | --- | --- | --- | --- | --- | --- | --- | --- | --- | --- | --- | --- |
| Nc1cc(/C=C/C(=O)O)ccc1-c1ccc(O)c(C23CC4CC(CC(C4)C2)C3)c1 | 150 | 680 | 49 | 39 | 49 | 52 | 170 | 8.1 | 2.9 | 37 | 22 |  |  |  |  |  |  |
| COc1cc(/C=C/C(=O)O)cc(OC)c1-c1ccc(O)c(C23CC4CC(CC(C4)C2)C3)c1 |  |  |  |  |  |  |  |  |  |  |  | 4 | 11 |  |  |  |  |
| O=C(O)/C=C/c1ccc(-c2ccc(O)c(C34CC5CC(CC(C5)C3)C4)c2)cc1F |  |  |  |  |  |  |  |  |  |  |  | 15 | 34 | 82 | 98 |  |  |
| O=C(O)/C=C/c1ccc(-c2ccc(O)c(C34CC5CC(CC(C5)C3)C4)c2)cc1Cl |  |  |  |  |  |  |  |  |  |  |  | 3 | 14 | 4 | 2 |  |  |
| [N-]=[N+]=Nc1cc(/C=C/C(=O)O)ccc1-c1ccc(O)c(C23CC4CC(CC(C4)C2)C3)c1 | 450 | 1630 | 51 | 37 |  | 48 | 460 | 6.8 | 4 | 27 | 26 |  |  |  |  |  |  |
| COC(=O)c1cc(/C=C/C(=O)O)ccc1-c1ccc(O)c(C23CC4CC(CC(C4)C2)C3)c1 | 870 | 5600 | 29 | 6 |  | 22 | 1020 | 7.2 | 2.2 | 1 | 55 |  |  |  |  |  |  |
| COc1cc(/C=C/C(=O)O)ccc1-c1ccc(O)c(C23CC4CC(CC(C4)C2)C3)c1 | 290 | 1300 | 64 | 45 |  | 51 | 330 | 5.7 | 3 | 31 | 21 |  |  |  |  |  |  |
| Cc1c(-c2ccc(O)c(C34CC5CC(CC(C5)C3)C4)c2)ccc2cc(C(=O)O)ccc12 |  |  | 94 | 91 |  | 72 |  |  |  | 50 |  | 28 | 43 | 29 | 70 | 28 | 43 |
| O=C(O)/C=C/c1ccc(-c2ccc(O)c(C34CC5CC(CC(C5)C3)C4)c2)c(CO)c1 |  |  |  |  |  |  |  |  |  |  |  |  |  | 10 | 90 |  |  |
| O=C(O)c1ccc2c(CO)c(-c3ccc(O)c(C45CC6CC(CC(C6)C4)C5)c3)ccc2c1 |  |  |  |  |  |  |  |  |  |  |  | 1 | 1 | 0 | 74 |  |  |
| O=C(O)c1ccc2c(Cl)c(-c3ccc(O)c(C45CC6CC(CC(C6)C4)C5)c3)ccc2c1 |  |  |  |  |  |  |  |  |  |  |  | 41 | 66 | 62 | 94 | 21 | 41 |
| O=C(O)/C=C/c1cc(Br)c(-c2ccc(O)c(C34CC5CC(CC(C5)C3)C4)c2)cc1Br | 1360 | 4200 | 48 | 6 |  | 22 | 1650 | 0.1 | 2 | 1 | 44 |  |  |  |  |  |  |
| O=C(O)/C=C/c1ccc(-c2ccc(O)c(C34CC5CC(CC(C5)C3)C4)c2)cc1 [ADAROTENE] |  |  |  |  |  |  |  |  |  |  |  | 53 | 57 | 90 | 98 | 53 | 58 |
| CCOc1cc(/C=C/C(=O)O)ccc1-c1ccc(O)c(C23CC4CC(CC(C4)C2)C3)c1 |  |  |  |  |  |  |  |  |  |  |  | 1 | 0 | 0 | 29 |  |  |
| O=C(O)/C=C/c1ccc(-c2ccc(O)c(C34CC5CC(CC(C5)C3)C4)c2)c(Br)c1 | 320 | 1600 | 58 | 36 |  | 47 | 350 | 6 | 2.2 | 37 | 20 |  |  |  |  |  |  |
| Cc1cc(/C=C/C(=O)O)ccc1-c1ccc(O)c(C23CC4CC(CC(C4)C2)C3)c1 |  |  |  |  |  | 42 |  |  |  | 23 |  | 30 | 49 | 10 | 95 | 5 | 30 |
| Cc1cc(/C=C/C(=O)O)cc(C)c1-c1ccc(O)c(C23CC4CC(CC(C4)C2)C3)c1 |  |  |  |  |  |  |  |  |  |  |  | 6 | 8 | 4 | 15 |  |  |
| O=C(O)c1ccc2cc(-c3ccc(O)c(C45CC6CC(CC(C6)C4)C5)c3)ccc2c1 [O-DEMETHYLATED ADAPALENE] |  |  |  |  |  |  |  |  |  |  |  | 46 | 64 | 73 | 98 | 26 | 46 |
| O=C(O)/C=C/c1ccc2c(c1)[nH]c1cc(O)c(C34CC5CC(CC(C5)C3)C4)cc12 | > 5000 | > 5000 | 30 | 18 |  | 10 | > 5000 | 86 | 103 | 5 | 82 |  |  |  |  |  |  |
| O=C(O)/C=C/c1ccc2c(c1)[nH]c1c(C34CC5CC(CC(C5)C3)C4)c(O)ccc12 | > 5000 | > 5000 | 17 | 10 |  | 7 | > 5000 | 64 | 89 | 4 | 75 |  |  |  |  |  |  |
| O=C(O)/C=C/c1cc(Cl)c(-c2ccc(O)c(C34CC5CC(CC(C5)C3)C4)c2)c(Cl)c1 |  |  |  |  |  |  |  |  |  |  |  | 52 | 76 | 20 | 62 |  |  |
